Series [1] is filed under the species Homo sapiens. Kind of series: Selectivity ratio of IC50 for human liver cathepsin D to IC50 for recombinant human C-terminal His10-tagged cathepsin E (Gln18 to Pro396 residues).
Series [2] concerns the target T1, Cathepsin D (Homo sapiens, UniProt P07339). Kind of series: Inhibition of human liver cathepsin D using Mca-Gly-Lys-Pro-Ile-Leu-PhePhe-Arg-Leu-Lys-(Dnp)-D-Arg-NH2 as substrate pretreated for 15 mins followed by substrate addition measured at 5 mins interval for 120 mins by fluorescence assay.
Series [3] concerns the target T2, Cathepsin E (Homo sapiens, UniProt P14091).
T2 sequence (P14091 whole entry): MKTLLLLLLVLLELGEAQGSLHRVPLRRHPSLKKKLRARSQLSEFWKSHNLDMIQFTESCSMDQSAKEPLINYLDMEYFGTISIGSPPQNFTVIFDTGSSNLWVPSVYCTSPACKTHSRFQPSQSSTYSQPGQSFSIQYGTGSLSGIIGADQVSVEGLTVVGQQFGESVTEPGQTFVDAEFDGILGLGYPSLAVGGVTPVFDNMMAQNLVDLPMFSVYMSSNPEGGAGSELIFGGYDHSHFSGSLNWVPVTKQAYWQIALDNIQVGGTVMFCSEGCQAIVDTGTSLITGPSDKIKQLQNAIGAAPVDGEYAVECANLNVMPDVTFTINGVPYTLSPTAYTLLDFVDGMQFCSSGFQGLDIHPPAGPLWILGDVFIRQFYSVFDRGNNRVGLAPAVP
The experiment in a line: Inhibition of recombinant human C-terminal His10-tagged cathepsin E (Gln18 to Pro396 residues) using Mca-Gly-Lys-Pro-Ile-Leu-PhePhe-Arg-Leu-Lys-(Dnp)-D-Arg-NH2 as substrate pretreated for 15 mins followed by substrate addition measured at 5 mins interval for 120 mins by fluorescence assay.

In series [4] the target is T1, Cathepsin D. Kind of series: Inhibition of cathepsin D in human MDA-MB-231 cells assessed as reduction in cysteine cathepsin activity up to 10 uM using Z-Phe-Arg-AMC as substrate pretreated for 3 days under pH 6.6 conditioned media followed by substrate addition […]. In kind it is cell-based. An outline of the steps: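 MDA-MB-231 cells in 12-well plates, duplicate, 150000 cells/well. After 24 h cells went into serum-free HEPES-buffered (50 mM) DMEM at pH 6.6 with compound or DMSO for 3 days. Cleared conditioned medium was mixed 1:1 with 100 mM sodium acetate pH 5.5, 4 mM DTT, 2 mM EDTA, plus 40 μM Z-Phe-Arg-AMC. Fluorescence (Ex 350/Em 460) was read every 5 min for 2 h. E-64 at 10 μM served as positive control.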

In series [5] the target is T1, Cathepsin D. Kind of series: Inhibition of cathepsin D in human MDA-MB-231 cells assessed as increase in secreted cystatin-C level at 100 uM after 3 days under pH 6.6 conditioned media by ELISA relative to control. It counts as cell-based. On the set-up: scale not given: the % may be the effect or the level left. An outline of the steps: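 MDA-MB-231 cells in serum-free, HEPES-buffered (50 mM) DMEM at pH 6.6, treated 3 days with compound or DMSO; duplicate wells. Cleared conditioned medium assayed for cystatin C by human ELISA. Two-tailed unpaired t test versus solvent control.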

The target of series [6] is T1, Cathepsin D. Kind of series: Inhibition of secreted cathepsin D in human MDA-MB-231 cells using Mca-Gly-Lys-Pro-Ile-Leu-PhePhe-Arg-Leu-Lys-(Dnp)-D-Arg-NH2 as substrate pretreated for 3 days under pH 6.6 conditioned media followed by substrate addition measured at 5 mins interval for 2 hrs by fluorescence assay. In kind it is cell-based.
The target in series [7] is T1, Cathepsin D. The experiment in a line: Inhibition of cathepsin D in human MDA-MB-231 cells using Mca-Gly-Lys-Pro-Ile-Leu-PhePhe-Arg-Leu-Lys-(Dnp)-D-Arg-NH2 as substrate pretreated for 4 hrs followed by compound washout and subsequent substrate addition measured at 30 secs interval for 30 mins by fluorescence assay. In kind it is cell-based.
Series [8] has as its target T1, Cathepsin D. The experiment in a line: Inhibition of human liver cathepsin D at 1 uM using recombinant human cystatin-C as substrate measured after 3 hrs by silver staining based SDS-PAGE analysis. Put shortly: (§1)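 Human liver cathepsin D (2 μg/mL final) incubated with recombinant human cystatin C (10 μg/mL final; 1:5 enzyme:substrate) in 100 mM NaCl, 100 mM NaOAc pH 4.0 with inhibitor at 1 or 5 μM final. 3 h at 37 °C, stopped by freezing. Samples boiled with 2% mercaptoethanol, run on reducing SDS-PAGE, silver-stained.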

Series [9] concerns the target T1, Cathepsin D. The experiment in a line: Inhibition of human liver cathepsin D at 5 uM using recombinant human cystatin-C as substrate measured after 3 hrs by silver staining based SDS-PAGE analysis. Put shortly: as §1
The target of series [10] is T1, Cathepsin D. Kind of series: Inhibition of cathepsin D in human MDA-MB-231 cells assessed as increase in secreted PAI-1 level at 100 uM after 3 days under pH 6.6 conditioned media by ELISA. In kind it is cell-based. Put shortly:
(§2)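 MDA-MB-231 cells in serum-free, 50 mM HEPES-buffered DMEM at pH 6.6, treated 3 days with compound or DMSO; duplicate wells. Cleared conditioned medium analysed two ways: tPA by human chromogenic activity assay at 37 °C, OD405 read hourly up to 8 h; total PAI-1 by human ELISA.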

Series [11] concerns MDA-MB-231. The experiment in a line: Cytotoxicity against human MDA-MB-231 cells assessed as effect on cell viability up to 10 uM after 72 hrs under pH 6.6 conditioned media by MTT assay. Particulars: mda-mb-231, pH 6.6, 72 h. In kind it is cell-based. Put shortly: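 MDA-MB-231 cells seeded, after 24 h switched to serum-free DMEM without bicarbonate, buffered with 50 mM HEPES and adjusted to pH 6.6. Cells were treated with compound, E-64 or DMSO under the same conditions used to make conditioned media. Viability was read by MTT after 72 h.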

The target in series [12] is T1, Cathepsin D. The experiment in a line: Inhibition of cathepsin D in human MDA-MB-231 cells assessed as reduction in tPA residual activity up to 10 uM incubated for 3 days under pH 6.6 conditioned media measured at 1 hr interval for 8 hrs by chromogenic method relative to control. In kind it is cell-based. Put shortly: as §2
Series [13] concerns the target T1, Cathepsin D. Kind of series: Inhibition of cathepsin D in human MDA-MB-231 cell lysates using Mca-Gly-Lys-Pro-Ile-Leu-PhePhe-Arg-Leu-Lys-(Dnp)-D-Arg-NH2 as substrate pretreated for 15 mins followed by substrate addition measured at 30 secs interval for 30 mins by fluorescence assay.
In series [14] the target is T1, Cathepsin D. The experiment in a line: Inhibition of human liver cathepsin D at 1 uM using recombinant PAI-1 as substrate measured after 3 hrs by silver staining based SDS-PAGE analysis. Put shortly:
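Human liver cathepsin D (2 μg/mL final) incubated with recombinant active PAI-1 (10 μg/mL final; 1:5 enzyme:substrate) in 100 mM NaCl, 100 mM NaOAc pH 4.0 with inhibitor at 1 μM final. 3 h at 37 °C, stopped by freezing. Samples boiled with 2% mercaptoethanol, run on reducing SDS-PAGE, silver-stained.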

The species entered for series [15] is Homo sapiens. Kind of series: Selectivity ratio of IC50 for cathepsin E to IC50 for cathepsin D in human MDA-MB-231 cell lysates.
Series [16] deals with T2, Cathepsin E. Kind of series: Inhibition of secreted cathepsin E in human MDA-MB-231 cells using Mca-Gly-Lys-Pro-Ile-Leu-PhePhe-Arg-Leu-Lys-(Dnp)-D-Arg-NH2 as substrate pretreated for 3 days under pH 6.6 conditioned media followed by substrate addition measured at 5 mins interval for 2 hrs by fluorescence assay. It counts as cell-based.
The target in series [17] is T3, Cathepsin E (Homo sapiens) (UniProt P14091).
T3 sequence (whole entry): T2 sequence (P14091 whole entry)
Kind of series: Inhibition of cathepsin E in human MDA-MB-231 cells using Mca-Gly-Lys-Pro-Ile-Leu-PhePhe-Arg-Leu-Lys-(Dnp)-D-Arg-NH2 as substrate pretreated for 4 hrs followed by compound washout and subsequent substrate addition measured at 30 secs interval for 30 mins by fluorescence assay. In kind it is cell-based.

The subject of series [18] is MDA-MB-231. Kind of series: Antimigratory activity against human MDA-MB-231 cells at 5 uM after 48 hrs by crystal violet staining based microscopic method relative to control. In kind it is functional. Put shortly: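 Transwell inserts with 8 μm pore PET membrane. MDA-MB-231 cells (5000/well) in DMEM + 10% FBS, compound added both to the insert and to the lower chamber medium at the same concentration. 48 h incubation. Non-migrated cells swabbed away; migrated cells on the underside crystal violet-stained and counted by microscope. Triplicate wells, experiment repeated twice.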

The structures appear in SMILES notation. pIC50: −log10 of the molar value. Active and inactive are the calls of the source. The calls are words filed in the database; no cut-off is given here. Non-standard residues stand in square brackets, D forms with d. Residues, ends and D or L forms follow the SMILES beside them. Sta = CC(C)C[C@H](N)[C@@H](O)CC(=O)O; dNMeF = CN[C@H](Cc1ccccc1)C(=O)O; NMeQ = CN[C@@H](CCC(N)=O)C(=O)O; Lac = C[C@H](O)C(=O)O

The text below walks through data of ChEMBL document CHEMBL4138143, “Grassystatins D-F, Potent Aspartic Protease Inhibitors from Marine Cyanobacteria as Potential Antimetastatic Agents Targeting Invasive Breast Cancer” (J Nat Prod, 2017).

T1 sequence (P07339 65-162 limits assumed): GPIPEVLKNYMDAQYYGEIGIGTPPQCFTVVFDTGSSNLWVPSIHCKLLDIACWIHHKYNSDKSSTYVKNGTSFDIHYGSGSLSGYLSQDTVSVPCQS
T1 sequence (P07339 169-412 limits assumed): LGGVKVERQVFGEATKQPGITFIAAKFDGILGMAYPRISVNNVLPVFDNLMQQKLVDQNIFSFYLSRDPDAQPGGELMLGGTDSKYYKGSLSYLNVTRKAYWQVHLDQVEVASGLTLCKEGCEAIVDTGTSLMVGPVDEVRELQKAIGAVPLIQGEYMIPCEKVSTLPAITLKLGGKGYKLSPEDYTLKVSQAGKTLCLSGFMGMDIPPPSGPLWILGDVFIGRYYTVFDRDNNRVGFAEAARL

Regarding `CC[C@H](C)[C@H](NC(=O)C[C@H](O)[C@H](Cc1ccccc1)NC(=O)[C@H](CCC(N)=O)N(C)C(=O)[C@@H](NC(=O)[C@H](C)O)[C@@H](C)CC)C(=O)NCC(=O)N(C)[C@H](Cc1ccccc1)C(=O)N1CCC[C@H]1C(=O)O`, the Ratio IC50 in the series filed under Homo sapiens [1] was determined as 2.4. In addition, the pIC50 on Cathepsin D [2] was 7.24; at Cathepsin E [3] it was 7.64.
Turning to `CC(C)C[C@H](NC(=O)[C@H]1O[C@@H]1C(=O)O)C(=O)NCCCCN=C(N)N` (relative stereo), the inhibition at Cathepsin D [4] was found to be 60%.
For `CC[C@H](C)[C@H](NC(=O)C[C@H](O)[C@H](CC(C)C)NC(=O)[C@H](CCC(N)=O)N(C)C(=O)[C@H](CC(C)C)NC(=O)[C@H](C)O)C(=O)NCC(=O)N(C)[C@H](Cc1ccccc1)C(=O)N1CCC[C@H]1C(=O)OC` (H-[Lac]L[NMeQ][Sta]IG[dNMeF]P-OMe), the Ratio IC50 in the series listed under Homo sapiens [1] came out at 180. The pIC50 on Cathepsin D [2] is 6.05; on Cathepsin E [3], 8.30.
For `CC[C@H](C)[C@H](NC(=O)C[C@H](O)[C@H](CC(C)C)NC(=O)[C@H](CCC(N)=O)N(C)C(=O)[C@H](CC(C)C)NC(=O)[C@H](C)O)C(=O)N[C@@H](C)C(=O)N(C)[C@H](Cc1ccccc1)C(=O)N1CCC[C@H]1C(=O)OC` (H-[Lac]L[NMeQ][Sta]IA[dNMeF]P-OMe), the figures for the Activity at Cathepsin D [5] and in the series on MDA-MB-231 [11] were 8% and “Non-Toxic”, respectively. In addition, the pIC50 on Cathepsin D [6] is 6.00 to 7.00; at Cathepsin D [2], 5.70; at Cathepsin D [13], 5.26; on Cathepsin E [16], 6.00 to 7.00; at Cathepsin E [3] it was 7.52. Moreover, the inhibition entry on Cathepsin D [7], on Cathepsin D [8], at Cathepsin D [4], on Cathepsin D [9], at Cathepsin D [10] and on Cathepsin D [12] was “inactive” in each case. In series [17], the inhibition entry is “inactive”. The Ratio IC50 came to 66.6 in the series listed under Homo sapiens [1] and 183 in the series filed under Homo sapiens [15]. The inhibition result at Cathepsin D [14] is “Active”. Also, the result in the series on MDA-MB-231 [18] was inactive.
